# Reference: ChEMBL document CHEMBL3351814, “Discovery of selective hexapeptide agonists to human neuromedin U receptors types 1 and 2” (J Med Chem, 2014)
# Active and inactive are the calls of the source. The calls are words filed in the database; no cut-off is given here. Where a SMILES comes first, the peptide text is derived from it. [ ]: non-standard residue; d: D form. The star is where a group is joined. Quinoline(6-carbonyl) = O=C(c1ccc2ncccc2c1)*; Propanoyl(3-(3-pyridyl)) = O=C(CCc1cccnc1)*; Acetyl(pyridin-2-yl) = O=C(Cc1ccccn1)*; 1Nal = N[C@@H](Cc1cccc2ccccc12)C(=O)O; Butanoyl(4-cHex) = O=C(CCCC1CCCCC1)*; Propanoyl(3-cHex) = O=C(CCC1CCCCC1)*; Acetyl(3-pyridyl) = O=C(Cc1cccnc1)*; Acetyl(4-pyridyl) = O=C(Cc1ccncc1)*; Butanoyl(4-Ph) = O=C(CCCc1ccccc1)*; Hydrocinnamoyl = O=C(CCc1ccccc1)*; Quinaldoyl = O=C(c1ccc2ccccc2n1)*; Tic = O=C(O)[C@@H]1Cc2ccccc2CN1; Cha = N[C@@H](CC1CCCCC1)C(=O)O; Agb = N=C(N)NCC[C@H](N)C(=O)O; Agp = N=C(N)NC[C@H](N)C(=O)O; Chg = N[C@H](C(=O)O)C1CCCCC1; Nle = CCCC[C@H](N)C(=O)O; Dab = NCC[C@H](N)C(=O)O; Nva = CCC[C@H](N)C(=O)O; Dap = NC[C@H](N)C(=O)O; PhAc = O=C(Cc1ccccc1)*; X1 = O=C(Cn1ccnc1)*
# Biological target: T1, Neuromedin-U receptor 1 (Homo sapiens) (UniProt Q9HB89)
# T1 sequence (whole entry): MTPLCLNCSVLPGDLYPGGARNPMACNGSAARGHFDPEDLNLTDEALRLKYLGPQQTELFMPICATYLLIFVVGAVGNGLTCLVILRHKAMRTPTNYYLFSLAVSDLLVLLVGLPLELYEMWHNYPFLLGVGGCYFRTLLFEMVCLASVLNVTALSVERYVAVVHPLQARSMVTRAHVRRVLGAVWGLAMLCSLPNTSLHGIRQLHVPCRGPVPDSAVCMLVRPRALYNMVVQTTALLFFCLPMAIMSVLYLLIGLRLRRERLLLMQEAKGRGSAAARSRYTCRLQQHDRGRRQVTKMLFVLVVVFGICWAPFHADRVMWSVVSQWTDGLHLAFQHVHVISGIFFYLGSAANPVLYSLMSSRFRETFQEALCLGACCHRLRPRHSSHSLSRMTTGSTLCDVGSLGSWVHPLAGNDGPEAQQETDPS
# Assay: Agonist activity at human NMUR1 expressed in HEK293 cells at 1 to 100 nM by calcium mobilization assay relative to NMU
# Assay type: functional, cell-based
# How it was run: (§1)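 HEK293 cells transiently transfected with human NMUR1 or NMUR2 plasmid (FuGENE6), reseeded 18 h post-transfection at 4.0 × 10^4 cells/well on poly-D-lysine. After 18 h, loaded 40 min with 4 μM Fluo-4-AM in HBSS/HEPES/probenecid buffer pH 7.4 with 1% FCS, then washed. Peptides in buffer with 0.05% BSA and 0.001% Triton X-100. Maximal FLIPR signal expressed as % of hNMU at 1000 nM.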
row,Structure (SMILES),Activity
1,CC(C)C[C@H](NC(=O)[C@@H]1Cc2ccccc2CN1)C(=O)N[C@@H](Cc1ccccc1)C(=O)N[C@@H](CCCNC(=N)N)C(=O)N1CCC[C@H]1C(=O)N[C@@H](CCCNC(=N)N)C(=O)N[C@@H](CC(N)=O)C(N)=O (H-[Tic]LFRPRN-NH2),Active
2,CC(C)C[C@H](NC(=O)CCc1ccccc1)C(=O)N[C@@H](Cc1ccccc1)C(=O)N[C@@H](CCCNC(=N)N)C(=O)N1CCC[C@H]1C(=O)N[C@@H](CCCNC(=N)N)C(=O)N[C@@H](C)C(N)=O (Hydrocinnamoyl-LFRPRA-NH2),inactive
3,CC(C)C[C@H](NC(=O)CCc1ccccc1)C(=O)N[C@@H](Cc1ccccc1)C(=O)N[C@@H](CCCNC(=N)N)C(=O)N1CCC[C@H]1C(=O)N[C@@H](CCCNC(=N)N)C(=O)N[C@@H](CC(=O)O)C(N)=O (Hydrocinnamoyl-LFRPRD-NH2),inactive
4,CC(C)C[C@H](NC(=O)[C@H](CCCNC(=N)N)NC(=O)[C@@H]1CCCN1C(=O)[C@H](CCCNC(=N)N)NC(=O)[C@H](Cc1ccccc1)NC(=O)[C@H](CC(C)C)NC(=O)CCc1ccccc1)C(N)=O (Hydrocinnamoyl-LFRPRL-NH2),inactive
5,N=C(N)NCCC[C@H](NC(=O)[C@@H]1CCCN1C(=O)[C@H](CCCNC(=N)N)NC(=O)[C@H](Cc1ccccc1)NC(=O)[C@H](Cc1ccccc1)NC(=O)Cc1cccnc1)C(=O)N[C@@H](CC(N)=O)C(N)=O ({Acetyl(3-pyridyl)}-FFRPRN-NH2),Active
6,N=C(N)NCCC[C@H](NC(=O)[C@@H]1CCCN1C(=O)[C@H](CCCNC(=N)N)NC(=O)[C@H](Cc1ccccc1)NC(=O)[C@H](Cc1ccccc1)NC(=O)Cc1ccncc1)C(=O)N[C@@H](CC(N)=O)C(N)=O ({Acetyl(4-pyridyl)}-FFRPRN-NH2),Active
7,N=C(N)NCCC[C@H](NC(=O)[C@@H]1CCCN1C(=O)[C@H](CCCNC(=N)N)NC(=O)[C@H](Cc1ccccc1)NC(=O)[C@H](Cc1ccccc1)NC(=O)CCc1cccnc1)C(=O)N[C@@H](CC(N)=O)C(N)=O ({Propanoyl(3-(3-pyridyl))}-FFRPRN-NH2),Active
8,CC(C)C[C@H](NC(=O)CCc1cccnc1)C(=O)N[C@@H](Cc1ccccc1)C(=O)N[C@@H](CCCNC(=N)N)C(=O)N1CCC[C@H]1C(=O)N[C@@H](CCCNC(=N)N)C(=O)N[C@@H](CC(N)=O)C(N)=O ({Propanoyl(3-(3-pyridyl))}-LFRPRN-NH2),Active
9,N=C(N)NCCC[C@H](NC(=O)[C@@H]1CCCN1C(=O)[C@H](CCCNC(=N)N)NC(=O)[C@H](Cc1ccccc1)NC(=O)[C@H](Cc1c[nH]c2ccccc12)NC(=O)CCc1cccnc1)C(=O)N[C@@H](CC(N)=O)C(N)=O ({Propanoyl(3-(3-pyridyl))}-WFRPRN-NH2),Active
10,N=C(N)NCCC[C@H](NC(=O)[C@@H]1CCCN1C(=O)[C@H](CCCNC(=N)N)NC(=O)[C@H](Cc1ccccc1)NC(=O)[C@H](Cc1cccc2ccccc12)NC(=O)CCc1cccnc1)C(=O)N[C@@H](CC(N)=O)C(N)=O ({Propanoyl(3-(3-pyridyl))}-[1Nal]FRPRN-NH2),Active

# Results, then the compound that gave them:
row,Activity,Structure (SMILES)
1,Active,CC(C)C[C@H](NC(=O)Cc1ccccc1)C(=O)N[C@@H](Cc1ccccc1)C(=O)N[C@@H](CCCNC(=N)N)C(=O)N1CCC[C@H]1C(=O)N[C@@H](CCCNC(=N)N)C(=O)N[C@@H](CC(N)=O)C(N)=O (PhAc-LFRPRN-NH2)
2,inactive,N=C(N)NCCC[C@H](NC(=O)[C@@H]1CCCN1C(=O)[C@H](CCCNC(=N)N)NC(=O)[C@H](Cc1ccccc1)NC(=O)[C@H](Cc1ccccc1)NC(=O)c1ccc2ccccc2n1)C(=O)N[C@@H](CC(N)=O)C(N)=O (Quinaldoyl-FFRPRN-NH2)
3,Active,N=C(N)NCCC[C@H](NC(=O)[C@@H]1CCCN1C(=O)[C@H](CCCNC(=N)N)NC(=O)[C@H](Cc1ccccc1)NC(=O)[C@H](Cc1ccccc1)NC(=O)Cn1ccnc1)C(=O)N[C@@H](CC(N)=O)C(N)=O (X1-FFRPRN-NH2)
4,Active,N=C(N)NCCC[C@H](NC(=O)[C@@H]1CCCN1C(=O)[C@H](CCCNC(=N)N)NC(=O)[C@H](Cc1ccccc1)NC(=O)[C@H](Cc1ccccc1)NC(=O)Cc1ccccn1)C(=O)N[C@@H](CC(N)=O)C(N)=O ({Acetyl(pyridin-2-yl)}-FFRPRN-NH2)
5,inactive,N=C(N)NCCC[C@H](NC(=O)[C@@H]1CCCN1C(=O)[C@H](CCCNC(=N)N)NC(=O)[C@H](Cc1ccccc1)NC(=O)[C@H](Cc1ccccc1)NC(=O)c1ccc2ncccc2c1)C(=O)N[C@@H](CC(N)=O)C(N)=O ({Quinoline(6-carbonyl)}-FFRPRN-NH2)

# Biological target: Neuromedin-U receptor 2 (Homo sapiens, UniProt Q9GZQ4)
# Assay: Agonist activity at human NMUR2 expressed in HEK293 cells at 1 to 100 nM by calcium mobilization assay relative to NMU
# Assay type: functional, cell-based
# How it was run: as §1
# Chain of Neuromedin-U receptor 2 (Q9GZQ4 whole entry): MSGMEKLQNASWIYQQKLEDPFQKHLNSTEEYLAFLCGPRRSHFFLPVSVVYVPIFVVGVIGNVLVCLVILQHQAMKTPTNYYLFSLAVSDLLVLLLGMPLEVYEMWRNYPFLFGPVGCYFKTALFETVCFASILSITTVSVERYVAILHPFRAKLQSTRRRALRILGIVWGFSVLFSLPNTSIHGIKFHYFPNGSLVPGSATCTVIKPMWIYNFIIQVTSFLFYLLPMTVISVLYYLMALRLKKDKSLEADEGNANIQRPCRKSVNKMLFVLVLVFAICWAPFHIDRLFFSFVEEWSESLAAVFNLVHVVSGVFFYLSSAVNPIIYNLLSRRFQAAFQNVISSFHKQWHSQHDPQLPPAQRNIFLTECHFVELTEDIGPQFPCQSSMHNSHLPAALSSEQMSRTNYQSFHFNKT
row,Structure (SMILES),Activity
1,CC(C)C[C@H](NC(=O)[C@@H]1Cc2ccccc2CN1)C(=O)N[C@@H](Cc1ccccc1)C(=O)N[C@@H](CCCNC(=N)N)C(=O)N1CCC[C@H]1C(=O)N[C@@H](CCCNC(=N)N)C(=O)N[C@@H](CC(N)=O)C(N)=O (H-[Tic]LFRPRN-NH2),Active
2,CC(C)C[C@H](NC(=O)CCc1ccccc1)C(=O)N[C@@H](Cc1ccccc1)C(=O)N[C@@H](CCCNC(=N)N)C(=O)N1CCC[C@H]1C(=O)N[C@@H](CCCNC(=N)N)C(=O)N[C@@H](C)C(N)=O (Hydrocinnamoyl-LFRPRA-NH2),inactive
3,CC(C)C[C@H](NC(=O)CCc1ccccc1)C(=O)N[C@@H](Cc1ccccc1)C(=O)N[C@@H](CCCNC(=N)N)C(=O)N1CCC[C@H]1C(=O)N[C@@H](CCCNC(=N)N)C(=O)N[C@@H](CC(=O)O)C(N)=O (Hydrocinnamoyl-LFRPRD-NH2),inactive
4,CC(C)C[C@H](NC(=O)[C@H](CCCNC(=N)N)NC(=O)[C@@H]1CCCN1C(=O)[C@H](CCCNC(=N)N)NC(=O)[C@H](Cc1ccccc1)NC(=O)[C@H](CC(C)C)NC(=O)CCc1ccccc1)C(N)=O (Hydrocinnamoyl-LFRPRL-NH2),inactive
5,CC(C)C[C@H](NC(=O)CCc1ccccc1)C(=O)N[C@@H](Cc1ccccc1)C(=O)N[C@@H](CNC(=N)N)C(=O)N1CCC[C@H]1C(=O)N[C@@H](CCCNC(=N)N)C(=O)N[C@@H](CC(N)=O)C(N)=O (Hydrocinnamoyl-LF[Agp]PRN-NH2),Active
6,CC(C)C[C@H](NC(=O)CCc1ccccc1)C(=O)N[C@@H](Cc1ccccc1)C(=O)N[C@@H](CCN)C(=O)N1CCC[C@H]1C(=O)N[C@@H](CCCNC(=N)N)C(=O)N[C@@H](CC(N)=O)C(N)=O (Hydrocinnamoyl-LF[Dab]PRN-NH2),Active
7,CC(C)C[C@H](NC(=O)CCCc1ccccc1)C(=O)N[C@@H](Cc1ccccc1)C(=O)N[C@@H](CCCNC(=N)N)C(=O)N1CCC[C@H]1C(=O)N[C@@H](CCCNC(=N)N)C(=O)N[C@@H](CC(N)=O)C(N)=O ({Butanoyl(4-Ph)}-LFRPRN-NH2),Active
8,CC(C)C[C@H](NC(=O)CCCC1CCCCC1)C(=O)N[C@@H](Cc1ccccc1)C(=O)N[C@@H](CCCNC(=N)N)C(=O)N1CCC[C@H]1C(=O)N[C@@H](CCCNC(=N)N)C(=O)N[C@@H](CC(N)=O)C(N)=O ({Butanoyl(4-cHex)}-LFRPRN-NH2),Active
9,CC(C)C[C@H](NC(=O)CCC1CCCCC1)C(=O)N[C@@H](Cc1ccccc1)C(=O)N[C@@H](CCCNC(=N)N)C(=O)N1CCC[C@H]1C(=O)N[C@@H](CCCNC(=N)N)C(=O)N[C@@H](CC(N)=O)C(N)=O ({Propanoyl(3-cHex)}-LFRPRN-NH2),Active
10,CC[C@H](C)[C@H](NC(=O)[C@H](CC(C)C)NC(=O)CCC1CCCCC1)C(=O)N[C@@H](CN)C(=O)N1CCC[C@H]1C(=O)N[C@@H](CCCNC(=N)N)C(=O)N[C@@H](CC(N)=O)C(N)=O ({Propanoyl(3-cHex)}-LI[Dap]PRN-NH2),Active
11,CC(C)C[C@H](NC(=O)CCC1CCCCC1)C(=O)N[C@@H](CC1CCCCC1)C(=O)N[C@@H](CN)C(=O)N1CCC[C@H]1C(=O)N[C@@H](CCCNC(=N)N)C(=O)N[C@@H](CC(N)=O)C(N)=O ({Propanoyl(3-cHex)}-L[Cha][Dap]PRN-NH2),Active
12,CC(C)C[C@H](NC(=O)CCC1CCCCC1)C(=O)N[C@H](C(=O)N[C@@H](CN)C(=O)N1CCC[C@H]1C(=O)N[C@@H](CCCNC(=N)N)C(=O)N[C@@H](CC(N)=O)C(N)=O)C1CCCCC1 ({Propanoyl(3-cHex)}-L[Chg][Dap]PRN-NH2),Active
13,CCC[C@H](NC(=O)[C@H](CC(C)C)NC(=O)CCC1CCCCC1)C(=O)N[C@@H](CN)C(=O)N1CCC[C@H]1C(=O)N[C@@H](CCCNC(=N)N)C(=O)N[C@@H](CC(N)=O)C(N)=O ({Propanoyl(3-cHex)}-L[Nva][Dap]PRN-NH2),Active

# Further lines, results first:
row,Activity,Structure (SMILES)
1,inactive,CC(C)C[C@H](NC(=O)CCc1ccccc1)C(=O)N[C@@H](Cc1ccccc1)C(=O)N[C@@H](CCCCN)C(=O)N1CCC[C@H]1C(=O)N[C@@H](CCCNC(=N)N)C(=O)N[C@@H](CC(N)=O)C(N)=O (Hydrocinnamoyl-LFKPRN-NH2)
2,Active,CC(C)C[C@H](NC(=O)CCc1ccccc1)C(=O)N[C@@H](Cc1ccccc1)C(=O)N[C@@H](CCNC(=N)N)C(=O)N1CCC[C@H]1C(=O)N[C@@H](CCCNC(=N)N)C(=O)N[C@@H](CC(N)=O)C(N)=O (Hydrocinnamoyl-LF[Agb]PRN-NH2)
3,Active,CC(C)C[C@H](NC(=O)CCc1ccccc1)C(=O)N[C@@H](Cc1ccccc1)C(=O)N[C@@H](CN)C(=O)N1CCC[C@H]1C(=O)N[C@@H](CCCNC(=N)N)C(=O)N[C@@H](CC(N)=O)C(N)=O (Hydrocinnamoyl-LF[Dap]PRN-NH2)
4,Active,CC(C)C[C@H](NC(=O)CCc1ccccc1)C(=O)N[C@@H](CC1CCCCC1)C(=O)N[C@@H](CCCNC(=N)N)C(=O)N1CCC[C@H]1C(=O)N[C@@H](CCCNC(=N)N)C(=O)N[C@@H](CC(N)=O)C(N)=O (Hydrocinnamoyl-L[Cha]RPRN-NH2)
5,Active,CC(C)C[C@H](NC(=O)CCC1CCCCC1)C(=O)N[C@@H](CC1CCCCC1)C(=O)N[C@@H](CCCNC(=N)N)C(=O)N1CCC[C@H]1C(=O)N[C@@H](CCCNC(=N)N)C(=O)N[C@@H](CC(N)=O)C(N)=O ({Propanoyl(3-cHex)}-L[Cha]RPRN-NH2)
6,Active,CCCC[C@H](NC(=O)[C@H](CC(C)C)NC(=O)CCC1CCCCC1)C(=O)N[C@@H](CN)C(=O)N1CCC[C@H]1C(=O)N[C@@H](CCCNC(=N)N)C(=O)N[C@@H](CC(N)=O)C(N)=O ({Propanoyl(3-cHex)}-L[Nle][Dap]PRN-NH2)
